# Assay results as given in ChEMBL document CHEMBL1137341, “Small-molecule inhibitors of histone acetyltransferase activity: identification and biological properties” (2006).
# Activity calls are given as the source filed them. No cut-off for these calls is given here.
# Experiments:
# [1] = target: Histone acetyltransferase GCN5 (Saccharomyces cerevisiae S288c) (UniProt Q03330); assay: Inhibition of Saccharomyces cerevisiae GCN5 at 0.6 mM
# How it was run: (§1)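 Yeast strains (wild-type MK839, F221A and E173H GCN5 catalytic mutants, spt20∆) grown at 28 °C with 0.6 mM compound; ten-fold serial dilutions of liquid culture spotted on solid medium. Growth estimated by optical density as arbitrary units.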
# Saccharomyces cerevisiae [2] = assay: Inhibition of Saccharomyces cerevisiae growth at 0.6 mM; format: functional, organism-based; how it was run: as §1
# [3] = target: Histone acetyltransferase GCN5 (Saccharomyces cerevisiae S288c) (UniProt Q03330); assay: Inhibition of GCN5-dependent HIS3-LacZ reporter gene transcription measured as level of beta-galactosidase activity in Saccharomyces cerevisiae; format: functional
# How it was run: (§2)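 Yeast reporter strains: HIS3-LacZ (yPO14) grown 16 h in SD at 28 °C and then 4 h with 25 mM 3-aminotriazole; GAL10-CYC1-LacZ (yPO1569) grown 16 h in SD, washed, then 4 h in galactose SG medium. Compounds at 0.6 mM. β-Gal activity read in glass-bead extracts normalized to Bradford protein; 1 unit = 1 µmol o-nitrophenol/min.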
# [4] = target: Histone acetyltransferase GCN5 (Saccharomyces cerevisiae S288c) (UniProt Q03330); assay: Inhibition of GCN5-dependent HIS3-LacZ reporter gene transcription measured as level of beta-galactosidase activity in Saccharomyces cerevisiae in presence of 3-aminotriazole; format: functional
# Saccharomyces cerevisiae [5] = assay: Inhibition of Saccharomyces cerevisiae H3 histone acetylation at 1.5 mM; format: functional, organism-based
# How it was run: (§3)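 Wild-type S. cerevisiae grown 16 h in YPD at 28 °C with 0.6, 1 or 1.5 mM compound; gcn5∆ strain run in parallel. Alkaline protein extraction, 15% SDS-PAGE, Western blot with anti-acetyl-H3 and anti-H3 antibodies, ECL detection.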
# U-937 [6] = assay: Effect on granulocytic differentiation in human U937 cells measured as CD11c expression level at 1 mM after 30 hrs; format: functional
# How it was run: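 U937 cells (RPMI, 10% FBS, 200 000 cells/mL) exposed 30 h to 1 mM. Stained with PE-conjugated CD11c, 30 min at 4 °C in the dark; PE mouse IgG1 as staining control; propidium iodide 0.25 µg/mL added and PI-positive cells excluded. Reported as percent CD11c-positive cells by FACS.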
# U-937 [7] = assay: Inhibition of HAT in human U937 cells at 500 uM; format: functional; parameters: scale not given: the % may be the effect or the level left
# How it was run: (§4)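 Indirect ELISA for acetylated histone H3 using 10 µg U937 nuclear extract per well as HAT source; 90 min incubation with compound (25, 50 or 500 µM) or DMSO control. Acetylated H3 peptide standard curve; expressed as % inhibition relative to untreated extract (100%).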
# U-937 [8] = assay: Inhibition of alpha-tubulin acetylation in human U937 cells at 2.5 mM; format: functional, cell-based
# How it was run: (§5)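 U937 cells pretreated 2 h with 5 µM SAHA, washed, then incubated 4 h with vehicle or compound at 2.5 mM. Western blot for acetylated histone H3 and acetylated α-tubulin (50 µg protein on 10% gels, normalized to total ERKs).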
# Saccharomyces cerevisiae [9] = assay: Inhibition of GCN5-independent GAL10-CYC1-LacZ reporter gene transcription measured as level of beta-galactosidase activity in Saccharomyces cerevisiae under galactose induction
# U-937 [10] = assay: Inhibition of HAT in human U937 cells at 50 uM; format: functional; parameters: scale not given: the % may be the effect or the level left; how it was run: as §4
# U-937 [11] = assay: Inhibition of HAT in human U937 cells at 25 uM; format: functional; parameters: scale not given: the % may be the effect or the level left; how it was run: as §4
# U-937 [12] = assay: Inhibition of H3 histone acetylation in human U937 cells at 100 uM; format: functional, cell-based
# How it was run: (§6)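 SAHA 5 µM pretreatment of U937 cells for 2 h, then wash and 4 h with vehicle or 100 µM compound. Acetyl-H3 and acetyl-α-tubulin detected by Western blot (50 µg total protein for tubulin, total ERKs as loading control).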
# U-937 [13] = assay: Inhibition of alpha-tubulin acetylation in human U937 cells at 100 uM; format: functional, cell-based; how it was run: as §6
# Saccharomyces cerevisiae [14] = assay: Inhibition of growth of Saccharomyces cerevisiae F221A mutant at 0.6 mM; format: functional, organism-based; how it was run: as §1
# Saccharomyces cerevisiae [15] = assay: Inhibition of growth of Saccharomyces cerevisiae E173H mutant at 0.6 mM; format: functional, organism-based; how it was run: as §1
# Saccharomyces cerevisiae [16] = assay: Inhibition of growth of wild type Saccharomyces cerevisiae MK839 mutant at 0.6 mM; format: functional, organism-based; how it was run: as §1
# Saccharomyces cerevisiae [17] = assay: Inhibition of growth of Saccharomyces cerevisiae spt20delta mutant at 0.6 mM; format: functional, organism-based; how it was run: as §1
# Saccharomyces cerevisiae [18] = assay: Inhibition of GCN5-independent GAL10-CYC1-LacZ reporter gene transcription measured as level of beta-galactosidase activity in Saccharomyces cerevisiae; format: functional, organism-based; how it was run: as §2
# Saccharomyces cerevisiae [19] = assay: Inhibition of Saccharomyces cerevisiae H3 histone acetylation at 0.6 mM; format: functional, organism-based; how it was run: as §3
# Saccharomyces cerevisiae [20] = assay: Inhibition of Saccharomyces cerevisiae H3 histone acetylation at 1 mM; format: functional, organism-based; how it was run: as §3
# U-937 [21] = assay: Cell cycle arrest at G1 phase in human U937 cells at 1 mM after 24 hrs; format: functional, cell-based
# How it was run: (§7)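 U937 cells in RPMI with 10% FBS and antibiotics, held at 200 000 cells/mL, treated 24 h at 1 mM (DMSO stock). Cell cycle: 2.5 × 10^5 cells in hypotonic buffer with propidium iodide and RNase A, 30 min dark, flow cytometry; three experiments. Apoptosis: Annexin V/propidium iodide double staining by FACS.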
# U-937 [22] = assay: Induction of apoptosis in human U937 cells at 1 mM after 24 hrs; format: functional; how it was run: as §7
# U-937 [23] = assay: Inhibition of H3 histone acetylation in human U937 cells at 2.5 mM; format: functional, cell-based; how it was run: as §5
# Chain of Histone acetyltransferase GCN5 (Saccharomyces cerevisiae S288c) (Q03330 whole entry): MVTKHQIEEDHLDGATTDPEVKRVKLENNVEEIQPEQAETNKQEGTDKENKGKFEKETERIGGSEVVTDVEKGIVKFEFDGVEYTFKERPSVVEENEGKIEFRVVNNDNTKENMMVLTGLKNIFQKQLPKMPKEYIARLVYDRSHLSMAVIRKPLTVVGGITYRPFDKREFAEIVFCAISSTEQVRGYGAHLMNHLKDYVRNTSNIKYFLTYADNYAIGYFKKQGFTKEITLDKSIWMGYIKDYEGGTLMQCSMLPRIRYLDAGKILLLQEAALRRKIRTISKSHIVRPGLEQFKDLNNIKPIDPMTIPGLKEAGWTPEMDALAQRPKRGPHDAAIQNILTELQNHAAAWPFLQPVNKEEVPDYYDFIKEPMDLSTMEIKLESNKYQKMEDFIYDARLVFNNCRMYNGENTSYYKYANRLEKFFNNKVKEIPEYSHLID
structure (smiles),measurement,setting,value
Cc1ccc2ccccc2n1,Activity,[1],inactive
CCOC(=O)c1cnc2ccccc2c1,Activity,Saccharomyces cerevisiae [2],Active
same,Activity,[1],Active
same,Activity,[3],Active
same,Activity,[4],Active
same,Activity,Saccharomyces cerevisiae [5],Active
same,Activity,U-937 [6],14%
same,Activity,U-937 [7],25%
same,Activity,U-937 [8],Active
same,Activity,Saccharomyces cerevisiae [9],Active
COc1cc(/C=C/C(=O)CC(=O)/C=C/c2ccc(O)c(OC)c2)ccc1O [CURCUMIN],Activity,U-937 [10],17.5%
CCCCCc1nc2ccccc2c(O)c1C(=O)O,Activity,U-937 [10],30%
same,Activity,U-937 [11],24%
same,Activity,U-937 [12],Active
same,Activity,U-937 [13],Active
C=C1C(=O)O[C@H](CCC)[C@H]1C(=O)O,Activity,U-937 [10],44%
CCOC(=O)c1c(C)nc2ccccc2c1O,Activity,[1],inactive
CCOC(=O)c1cccnc1C,Activity,[1],inactive
same,Activity,Saccharomyces cerevisiae [14],inactive
same,Activity,Saccharomyces cerevisiae [15],inactive
same,Activity,Saccharomyces cerevisiae [16],inactive
same,Activity,Saccharomyces cerevisiae [17],inactive
same,Activity,[3],inactive
same,Activity,[4],inactive
same,Activity,Saccharomyces cerevisiae [18],inactive
same,Activity,Saccharomyces cerevisiae [9],inactive
NC(=O)c1cnc2ccccc2c1,Activity,[1],inactive
CCOC(=O)c1cc2ccccc2nc1C,Activity,Saccharomyces cerevisiae [2],Active
same,Activity,[3],Active
same,Activity,[4],Active
same,Activity,Saccharomyces cerevisiae [18],inactive
same,Activity,Saccharomyces cerevisiae [19],Active
same,Activity,Saccharomyces cerevisiae [20],Active
same,Activity,U-937 [21],Active
same,Activity,U-937 [22],27%
same,Activity,U-937 [6],8.8%
same,Activity,U-937 [7],32%
same,Activity,U-937 [23],Active
same,Activity,U-937 [8],Active
same,Activity,Saccharomyces cerevisiae [9],inactive
O=C(O)c1cnc2ccccc2c1,Activity,[1],inactive
C=CC/C=C\C/C=C\CCCCCCCc1cccc(O)c1C(=O)O [ANACARDIC ACID],Activity,U-937 [10],15%
CCOC(=O)c1ccc2ccccc2c1,Activity,[1],inactive
